Test results taken from ChEMBL document CHEMBL3865799, “Synthesis of a series of novel dihydroartemisinin monomers and dimers containing chalcone as a linker and their anticancer activity” (Eur J Med Chem, 2016).

Experiments:
[1] = Cytotoxicity against human HL60 cells assessed as cell growth inhibition at 1 uM after 48 hrs by MTT assay; assay type: functional; settings: HL-60, 48 h, read-out: GI
How it was run: (§1)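 HL-60 suspension cells, 1.5 × 10^4 per well, grown at 37 °C in 5% CO2 with 10% FCS. Treated 48 h with compound in DMSO (vehicle <0.2% v/v). MTT added 3 h before the end. Formazan dissolved in DMSO and read at 570 nm (reference 620 nm). % growth inhibition computed against untreated cells; IC50 taken from the concentration series.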

[2] = test system: Vero; assay: Selectivity index, ratio of IC50 for African green monkey Vero cells to IC50 for human HL60 cells; assay type: functional
How it was run: (§2)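 Suspension cells were seeded at 1.5 × 10^4 per well and adherent lines at 70–75% confluence, then exposed to a range of concentrations. MTT was added 3 h before the end, formazan dissolved in DMSO, and OD read at 570 nm (reference 620 nm). Growth inhibition was taken relative to untreated cells. IC50 came from the MTT data; SI = IC50 in Vero cells / IC50 in the tumour line.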

[3] = test system: Vero; assay: Selectivity index, ratio of IC50 for African green monkey Vero cells to IC50 for human MIAPaCa2 cells; assay type: functional; how it was run: as §2
[4] = Cytotoxicity against human PC3 cells assessed as cell growth inhibition at 30 uM after 48 hrs by MTT assay; assay type: functional; settings: PC-3, 48 h, read-out: GI
How it was run: (§3)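 Adherent lines at 70–75% confluence, grown at 37 °C in 5% CO2 with 10% FCS. Exposed 48 h to compound in DMSO (vehicle <0.2% v/v). MTT dye added 3 h before termination; formazan dissolved in DMSO, OD 570 nm with 620 nm reference. Growth inhibition expressed as % of untreated; IC50 taken from the dose series.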

[5] = Cytotoxicity against human PC3 cells assessed as cell growth inhibition after 48 hrs by MTT assay; assay type: functional, cell-based; settings: PC-3, 48 h
How it was run: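 Exposed 48 h to compound in DMSO (vehicle <0.2% v/v). MTT dye added 3 h before termination; formazan dissolved in DMSO, OD 570 nm with 620 nm reference. Growth inhibition expressed as % of untreated; IC50 taken from the dose series.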

[6] = Cytotoxicity against human PC3 cells assessed as cell growth inhibition at 50 uM after 48 hrs by MTT assay; assay type: functional; settings: PC-3, 48 h, read-out: GI; how it was run: as §3
[7] = test system: HepG2; assay: Selectivity index, ratio of IC50 for African green monkey Vero cells to IC50 for human HepG2 cells; assay type: functional; how it was run: as §2
[8] = Cytotoxicity against human HL60 cells assessed as cell growth inhibition at 10 uM after 48 hrs by MTT assay; assay type: functional; settings: HL-60, 48 h, read-out: GI; how it was run: as §1
[9] = test system: Vero; assay: Selectivity index, ratio of IC50 for African green monkey Vero cells to IC50 for human PC3 cells; assay type: functional; how it was run: as §2
[10] = Cytotoxicity against human MIAPaCa2 cells assessed as cell growth inhibition at 1 uM after 48 hrs by MTT assay; assay type: functional; settings: MIA PaCa-2, 48 h, read-out: GI; how it was run: as §3
[11] = Cytotoxicity against human MIAPaCa2 cells assessed as cell growth inhibition at 50 uM after 48 hrs by MTT assay; assay type: functional; settings: MIA PaCa-2, 48 h, read-out: GI; how it was run: as §3
[12] = Cytotoxicity against human MIAPaCa2 cells assessed as cell growth inhibition after 48 hrs by MTT assay; assay type: functional, cell-based; settings: MIA PaCa-2, 48 h; how it was run: as §3
[13] = Cytotoxicity against human HL60 cells assessed as cell growth inhibition at 0.5 uM after 48 hrs by MTT assay; assay type: functional; settings: HL-60, 48 h, read-out: GI; how it was run: as §1
[14] = Cytotoxicity against human HepG2 cells assessed as cell growth inhibition at 10 uM after 48 hrs by MTT assay; assay type: functional; settings: HepG2, 48 h, read-out: GI; how it was run: as §3
[15] = Cytotoxicity against human LS180 cells assessed as cell growth inhibition at 0.5 uM after 48 hrs by MTT assay; assay type: functional; settings: LS180, 48 h, read-out: GI; how it was run: as §3
[16] = Cytotoxicity against human LS180 cells assessed as cell growth inhibition at 50 uM after 48 hrs by MTT assay; assay type: functional; settings: LS180, 48 h, read-out: GI; how it was run: as §3
[17] = Cytotoxicity against human HepG2 cells assessed as cell growth inhibition after 48 hrs by MTT assay; assay type: functional, cell-based; settings: HepG2, 48 h; how it was run: as §3
[18] = Cytotoxicity against human HepG2 cells assessed as cell growth inhibition at 30 uM after 48 hrs by MTT assay; assay type: functional; settings: HepG2, 48 h, read-out: GI; how it was run: as §3
[19] = Cytotoxicity against human HL60 cells assessed as cell growth inhibition at 30 uM after 48 hrs by MTT assay; assay type: functional; settings: HL-60, 48 h, read-out: GI; how it was run: as §1
[20] = Cytotoxicity against human PC3 cells assessed as cell growth inhibition at 1 uM after 48 hrs by MTT assay; assay type: functional; settings: PC-3, 48 h, read-out: GI; how it was run: as §3
[21] = Cytotoxicity against human HL60 cells assessed as cell growth inhibition at 50 uM after 48 hrs by MTT assay; assay type: functional; settings: HL-60, 48 h, read-out: GI; how it was run: as §1
[22] = Cytotoxicity against human MIAPaCa2 cells assessed as cell growth inhibition at 30 uM after 48 hrs by MTT assay; assay type: functional; settings: MIA PaCa-2, 48 h, read-out: GI; how it was run: as §3
[23] = Cytotoxicity against human HL60 cells assessed as cell growth inhibition after 48 hrs by MTT assay; assay type: functional, cell-based; settings: HL-60, 48 h; how it was run: as §1
[24] = Cytotoxicity against human MIAPaCa2 cells assessed as cell growth inhibition at 10 uM after 48 hrs by MTT assay; assay type: functional; settings: MIA PaCa-2, 48 h, read-out: GI; how it was run: as §3
[25] = Cytotoxicity against human PC3 cells assessed as cell growth inhibition at 0.5 uM after 48 hrs by MTT assay; assay type: functional; settings: PC-3, 48 h, read-out: GI; how it was run: as §3
[26] = Cytotoxicity against human MIAPaCa2 cells assessed as cell growth inhibition at 0.5 uM after 48 hrs by MTT assay; assay type: functional; settings: MIA PaCa-2, 48 h, read-out: GI; how it was run: as §3
[27] = Cytotoxicity against human LS180 cells assessed as cell growth inhibition at 10 uM after 48 hrs by MTT assay; assay type: functional; settings: LS180, 48 h, read-out: GI; how it was run: as §3
[28] = Cytotoxicity against human PC3 cells assessed as cell growth inhibition at 10 uM after 48 hrs by MTT assay; assay type: functional; settings: PC-3, 48 h, read-out: GI; how it was run: as §3
[29] = Lipophilicity, log P of the compound; assay type: physicochemical; settings: octanol/water
[30] = Cytotoxicity against human HepG2 cells assessed as cell growth inhibition at 50 uM after 48 hrs by MTT assay; assay type: functional; settings: HepG2, 48 h, read-out: GI; how it was run: as §3
[31] = Cytotoxicity against human LS180 cells assessed as cell growth inhibition after 48 hrs by MTT assay; assay type: functional, cell-based; settings: LS180, 48 h; how it was run: as §3
[32] = Aqueous solubility of the compound at pH 7; assay type: physicochemical
[33] = Cytotoxicity against human LS180 cells assessed as cell growth inhibition at 30 uM after 48 hrs by MTT assay; assay type: functional; settings: LS180, 48 h, read-out: GI; how it was run: as §3
[34] = Cytotoxicity against human LS180 cells assessed as cell growth inhibition at 1 uM after 48 hrs by MTT assay; assay type: functional; settings: LS180, 48 h, read-out: GI; how it was run: as §3
[35] = Cytotoxicity against human HepG2 cells assessed as cell growth inhibition at 0.5 uM after 48 hrs by MTT assay; assay type: functional; settings: HepG2, 48 h, read-out: GI; how it was run: as §3
[36] = Cytotoxicity against human HepG2 cells assessed as cell growth inhibition at 1 uM after 48 hrs by MTT assay; assay type: functional; settings: HepG2, 48 h, read-out: GI; how it was run: as §3
[37] = Selectivity index, ratio of IC50 for African green monkey Vero cells to IC50 for human LS180 cells; assay type: functional; how it was run: as §2

Compound	inhibition of growth at 1 µM [1]	Ratio IC50 [2]	Ratio IC50 [3]	inhibition of growth at 30 µM [4]	IC50 [5]	inhibition of growth at 50 µM [6]	Ratio IC50 [7]	inhibition of growth at 10 µM [8]	Ratio IC50 [9]	inhibition of growth at 1 µM [10]	inhibition of growth at 50 µM [11]	IC50 [12]	inhibition of growth at 0.5 µM [13]	inhibition of growth at 10 µM [14]	inhibition of growth at 0.5 µM [15]	inhibition of growth at 50 µM [16]	IC50 [17]	inhibition of growth at 30 µM [18]	inhibition of growth at 30 µM [19]	inhibition of growth at 1 µM [20]	also measured
C[C@H]1[C@@H](OCCOc2ccc(/C=C/C(=O)c3ccco3)cc2)O[C@@H]2O[C@@]3(C)CC[C@H]4[C@H](C)CC[C@@H]1[C@@]24OO3	57.5%	90	59	55.1 to 58.1%	24 µM	69.4%	68	87.4%	94	19.1%	77.5%	> 50 µM	38%	24.8%	20%	28.3%	22 µM	25.2 to 67.3%	89.1%	15.8%	inhibition of growth at 50 µM [21]: 91.7%; inhibition of growth at 30 µM [22]: 39.8 to 67.3%; IC50 [23]: 0.7 µM; inhibition of growth at 10 µM [24]: 26.2%; inhibition of growth at 0.5 µM [25]: 15.1%; inhibition of growth at 0.5 µM [26]: 18.4%; inhibition of growth at 10 µM [27]: 26.9%; inhibition of growth at 10 µM [28]: 43.4%; logP [29]: 5.34 to 7.45; inhibition of growth at 50 µM [30]: 26.9 to 42.6%; IC50 [31]: > 50 µM; solubility [32]: < 10 µg/mL; inhibition of growth at 30 µM [33]: 26.9%; inhibition of growth at 1 µM [34]: 25.7%; inhibition of growth at 0.5 µM [35]: 1%; inhibition of growth at 1 µM [36]: 14.7%; Ratio IC50 [37]: >200
COc1cc(/C=C/C(=O)c2ccc(OCCO[C@H]3O[C@@H]4O[C@@]5(C)CC[C@H]6[C@H](C)CC[C@@H]([C@H]3C)[C@@]46OO5)cc2)cc(OC)c1OCCO[C@H]1O[C@@H]2O[C@@]3(C)CC[C@H]4[C@H](C)CC[C@@H]([C@H]1C)[C@@]24OO3	83.9%	88	100	57.6%	10 µM	57.9%	210	84.6%	210	38.1%	48.1%	> 50 µM	77.2%	59.1%	15.3%	70.1%	4 µM	32.9%	85.4%	45.9%	inhibition of growth at 50 µM [21]: 86.1%; inhibition of growth at 30 µM [22]: 37.4 to 40.1%; IC50 [23]: 0.3 µM; inhibition of growth at 10 µM [24]: 38.7%; inhibition of growth at 0.5 µM [25]: 34.5%; inhibition of growth at 0.5 µM [26]: 37.3%; inhibition of growth at 10 µM [27]: 44.6%; inhibition of growth at 10 µM [28]: 50.2%; logP [29]: 5.34 to 7.45; inhibition of growth at 50 µM [30]: 33.8 to 58.1%; IC50 [31]: 16 µM; solubility [32]: < 10 µg/mL; inhibition of growth at 30 µM [33]: 58.1%; inhibition of growth at 1 µM [34]: 27.6%; inhibition of growth at 0.5 µM [35]: 38.8%; inhibition of growth at 1 µM [36]: 41.5%; Ratio IC50 [37]: 162
